Only some compounds are listed: those with a hit (about 2.6% of all), similar ones and a draw of the others.
NR2E3 ag-1: NR2E3 (human) agonism; GST-NR2E3/biotin-RetCOR TR-FRET, 1536-well; inhibition of corepressor binding, % at 4.78 µM; 320,000 compounds, 0.12% hits;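 active = percent inhibition above the cutoff of mean plus 3 SD of all tested compounds, set per screening campaign, cut at about 20% in these data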;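 note: 0% = DMSO wells and 100% = biotin wells as full block of FRET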
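Assay system: NR2E3–RetCOR corepressor complex. Quantity: 1.35 nM GST-NR2E3. Buffer or medium: pH 7.5 Tris-based buffer. Reagent: biotinylated RetCOR corepressor at 7 nM final. Schedule: 5 h at 4 °C. Detection: TR-FRET, emission read at 617 and 671 nm. Replicates: one well per compound, singlicate testing.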
NR2E3 ag-2: activates human NR2E3 receptor | CHO-S Gal4-NCOR/VP16-NR2E3 two-hybrid, luciferase | inhibition of corepressor binding, % at 3.98 µM | 360,000 compounds, 0.35% hits | AID 602229;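 active = inhibition above the mean of all tested compounds plus 3 SD, cut at about 70% in these data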;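 note: 0% = DMSO with NR2E3 transfected cells and 100% = cells lacking NR2E3 construct; higher means lower luciferase signal from less NR2E3 corepressor binding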
PG9 binder: PG9 antibody binding by small molecule; inhibition, % at 6.7 µM; 360,000 compounds, 0.43% hits; TR-FRET gp120-PG9 antibody binding; in the data active = inhibition above about 8.5%
NR1D1 modulator: modulates human Rev-erb alpha binding to DNA; P20393; Rev-erbα–FITC-DNA binding, fluorescence polarization, 90 min; activity, % at 10 µM; 370,000 compounds, 0.79% hits; AID 1259318;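 active = activity above about 14%, limit read from the data; passing the limit was not always enough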;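 note: 0% = DMSO wells with 35 nM protein and 100% = DMSO wells with 750 nM protein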
rCAG RNA binder: binds r(CAG) RNA repeats | 370,000 compounds, 1.3% hits | inhibition, % at 3 µM | r(CAG) RNA repeat, TO-PRO-1 dye displacement fluorescence;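 active = inhibition above the plate cutoff, the mean of all test compounds on that plate plus 3 SD, cut at about 35% in these data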;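 note: 0% = DMSO alone and 100% = 100 µM mitoxantrone as full dye displacement; higher means more dye released from RNA so lower well fluorescence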
rCAG bind conf: r(CAG) RNA repeat binding, confirmation | shares compounds with rCAG RNA binder | TO-PRO-1 dye displacement fluorescence | inhibition, % at 3 µM | 4,300 compounds, 70% hits;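 active = inhibition above a per-plate cutoff, the mean inhibition of sample wells plus 3 SD, cut at about 35% in these data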;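 note: loss of TO-PRO-1 fluorescence as compound displaces dye from 1x1 AA loop RNA; 0% = DMSO only wells and 100% = 100 µM mitoxantrone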
dCAG dye counter: DNA CAG dye complex inhibition counter-screen; shares compounds with rCAG RNA binder; d(CAG) DNA oligo TO-PRO-1 dye displacement, fluorescence; inhibition, % at 3 µM; 4,300 compounds, 94% hits; AID 652068;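 active = inhibition above its plate's cutoff, the mean test-well inhibition plus 3 SD, cut at about 4.8% in these data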;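 note: 0% = DNA dye mix with DMSO and 100% = 100 µM mitoxantrone; hits displace the dye from DNA and so lower well fluorescence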
dCAG dye DR: DNA CAG dye complex inhibition, dose response counter-screen | DNA CAG/GTC duplex TO-PRO-1 dye displacement fluorescence | 250 compounds, 20% hits | AID 686960 | shares compounds with rCAG RNA binder | IC50, µM; in the data active = IC50 below about 10 µM
* = called active by the depositor; i = inactive; · = not tested or not shown.

SMILES	NR2E3 ag-1	NR2E3 ag-2	PG9 binder	NR1D1 modulator	rCAG RNA binder	rCAG bind conf	dCAG dye counter	others
CC(=O)Nc1cccc(NC(=O)CCCC2CCCCC2)c1	-1	-42	-3	1	-6	·	·
COc1ccc(/C=C2\C(=O)ON=C2c2cccc([N+](=O)[O-])c2)cc1	2	·	-1	2	41*	20	6.0*
Cc1ccccc1-c1cc2nc(-c3ccc([N+](=O)[O-])cc3)cc(=O)n2[nH]1	3	6	-2	-6	4	·	·
COc1c2c(c(OC)c3ccccc13)[C@]1(OC2)O[C@H](CCO)C[C@H](O)[C@H]1O	·	2	-1	0	0	·	·
CN(C)c1cccc(C(=O)OCCCC(=O)c2ccc(F)cc2)c1	-1	-35	0	6	-1	·	·
O=[N+]([O-])c1cc(Br)c(O)c(/C=N/Nc2nnnn2-c2cccc3ccccc23)c1	2	-18	-2	-10	92*	89*	63*
CCOc1cc(/C=N/N=C2/NC(=O)C(CC(=O)O)S2)ccc1OS(=O)(=O)c1ccc(C)cc1 (stereo not given)	·	-24	-1	0	56*	36*	9.7*
Cc1ccc(-n2nc3c(=O)n(CCCC(=O)NCc4ccc(F)cc4)nc(C)c3c2C)cc1	-2	26	-1	5	-7	·	·
COc1ccc(C2CC(c3ccccc3)=NN2c2ccc(Cl)c(C(=O)O)c2)cc1 (stereo not given)	-1	-23	3	-6	61*	55*	17*
Cn1cc(S(=O)(=O)NC[C@H]2O[C@@H](n3ccc(=O)[nH]c3=O)[C@H](O)[C@@H]2O)cn1	·	-15	0	-2	2	·	·
CCOC(=O)c1c(NS(=O)(=O)c2ccc(Br)cc2)sc2c1CCC2	-2	-20	0	-4	68*	80*	34*
Cc1ccc2nc(C(C)(C)C)c(Cc3ccsc3)n2c1	·	2	0	11	5	·	·
O=C(O)CCC(=O)Nc1sc2c(c1C(=O)Nc1cccc3ccccc13)CCCCC2	-1	-28	-2	3	43*	28	15*
N#CC1=C(S)N(c2ccccc2)C(c2ccc(-c3ccccc3Cl)o2)NC1=O (stereo not given)	-1	-68	-2	-4	52*	76*	40*
O=C(O)c1cccc(NC(CNS(=O)(=O)c2ccc(Cl)cc2)c2ccccc2)c1 (stereo not given)	-2	-18	2	2	43*	37*	11*
COc1ccc(-c2cc(=O)oc3c(C)c(OCC(=O)N[C@@H](Cc4ccc(O)cc4)C(=O)O)ccc23)cc1	-5	1	-1	-7	47*	46*	13*
Cc1ccc(S(=O)(=O)N2CCCC(C(=O)NCCN3CCC(Cc4ccccc4)CC3)C2)cc1 (stereo not given)	·	·	·	-7	2	·	·
O=C(NCc1ccccc1)[C@@H]1CCCN1C(=O)[C@H]1CCCN1C(=O)c1cccc2ccccc12	·	·	1	0	2	·	·
O=C(CCCC(=O)Nc1cccc(Br)c1)N/N=C/c1cc([N+](=O)[O-])ccc1O	1	-38	-2	2	26	·	·
COc1cc(C(=O)NCCC(=O)NCc2c(F)cc(F)cc2F)cc(OC)c1OC	-1	-17	0	4	-4	·	·
CC(C)NC(=O)c1onc(CSc2cccc3ccccc23)c1C(=O)O	5	32	1	1	36*	30	7.2*

Compound activity from PubChem.
